# Shown are actives, neighbours in structure and some others; about 3.6% of the full set was active somewhere.
# NadD block = inhibitors of S. aureus NadD, primary screen, biochemical, colorimetric, uHTS. Nicotinate-nucleotide adenylyltransferase NadD (Staphylococcus aureus N315). purified NadD enzyme, colorimetric absorbance read-out. inhibition, % at 20 µM. 360,000 tested, 0.78% active; in the data active means inhibition above about 26%
# ATG4B inh = ATG4B protease inhibitors, primary screen, biochemical, fluorescence, uHTS; Cysteine protease ATG4B (Homo sapiens), Q9Y4P1; ATG4B cleavage of LC3-PLA2, NBD-HPC fluorescence, 1 h; inhibition, % at 8.33 µM; 340,000 tested, 0.51% active; in the data active means inhibition above about 40%
# GRIN3A LBD mod = binders of NR3A ligand-binding domain, primary screen, biophysical, differential scanning fluorimetry, uHTS. Glutamate receptor ionotropic, NMDA 3A (GRIN3A) ligand-binding domain. NR3A LBD differential scanning fluorimetry, Tm shift; 0% = protein alone, 100% = glycine-bound protein. Tm shift relative to glycine control, % at 25 µM. 340,000 tested, 2.5% active;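 active means melting temperature shift of at least 10% of the positive control shift, at one fixed dose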
# SENP1 FRET inh = human SENP1 catalytic domain inhibitors, primary screen, biochemical, FRET, uHTS | recombinant SENP1 catalytic domain, CyPet-SUMO1-YPet FRET cleavage | Sentrin-specific protease 1 (Homo sapiens), Q9P0U3 | 360,000 tested, 0.21% active | inhibition, % at 10 µM;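 active means inhibition at least 30% at 10 µM, raw YFP signal under a set limit, fluorescence ratio 0.5 to 1.5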;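 further: 0% = enzyme with DMSO and 100% = no enzyme wells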
# Target sequence (Q9P0U3 419-644 limits assumed): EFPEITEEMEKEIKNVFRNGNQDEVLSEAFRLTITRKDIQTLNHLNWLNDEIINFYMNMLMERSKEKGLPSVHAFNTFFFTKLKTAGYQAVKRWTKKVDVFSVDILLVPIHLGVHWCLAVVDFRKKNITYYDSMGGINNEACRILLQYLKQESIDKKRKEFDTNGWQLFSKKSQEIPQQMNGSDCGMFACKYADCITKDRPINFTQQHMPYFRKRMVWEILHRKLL
#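 Material – human SENP1 catalytic domain · Input – SENP1 enzyme, 20 pM final · Compound dosing – single concentration of 10 µM compound, 0.5% DMSO final · Timing – enzyme reaction for 50 min at room temperature, dark · Measured by – FRET fluorescence in CFP and YFP emission channels · Control set – no-enzyme wells low, DMSO-plus-enzyme wells high control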
# UCH37 DUB inh = inhibitors of human UCH37 deubiquitinase, primary screen, biochemical, Ub-AMC cleavage, fluorescence. purified proteasome/UCH37. inhibition, % (test concentration not listed). 330,000 tested, 0.33% active;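 active means mean inhibition over replicate wells above about 20%, limit read from the data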;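 further: 0% = compound-free wells with enzyme and 100% = wells lacking proteasome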
# Target sequence (Q9Y5K5 whole entry, looked up): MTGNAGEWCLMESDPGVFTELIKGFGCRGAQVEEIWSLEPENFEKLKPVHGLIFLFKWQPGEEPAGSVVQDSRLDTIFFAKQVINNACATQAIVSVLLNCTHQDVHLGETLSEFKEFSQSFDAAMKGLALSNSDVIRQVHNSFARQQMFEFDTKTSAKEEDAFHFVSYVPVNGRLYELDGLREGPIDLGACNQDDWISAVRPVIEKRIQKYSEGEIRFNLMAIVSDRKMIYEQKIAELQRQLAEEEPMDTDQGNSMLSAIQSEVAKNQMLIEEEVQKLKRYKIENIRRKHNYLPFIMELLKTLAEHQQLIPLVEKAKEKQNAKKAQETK
#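 system = Proteasome-associated human UCH37 deubiquitinase | amount = 0.15 nM proteasome as dispensed | medium = pH 7.4 Tris-HCl (50 mM) with ovalbumin, ATP-MgCl2, DTT | incubation = 30 min preincubation with enzyme, 25 min cleavage at room temperature | detection = AMC fluorescence 355/460 nm | read-out basis = percent inhibition | controls = no-proteasome and no-compound wells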
# The depositor's hits bear a star; nt = no result shown.
SMILES,NadD block,ATG4B inh,GRIN3A LBD mod,SENP1 FRET inh,UCH37 DUB inh
CCC(=O)/C=C1/Sc2ccc(OC)cc2N1CC,-5,-5,2,-3,15
COc1cccc(/C=C(\C#N)C(=O)NC2CCS(=O)(=O)C2)c1 (stereo not given),-1,11,13*,2,5
O=C(Nc1ccc(NC(=S)NC(=O)c2ccco2)cc1)c1ccccc1,2,-8,15*,0,3
COc1cc(/C=C/C=C2/CC/C(=C/C=C/c3ccc(O)c(OC)c3)C2=O)ccc1O,70*,28,3,-3,nt
COc1ccc(C(C)=NNC(=O)c2nnn(-c3nonc3N)c2-c2cccs2)cc1,nt,nt,nt,nt,-247
CC(C)C[C@H]1CN([C@@H](CC(C)C)CN2CCCC2CN2C(=S)NC[C@@H]2Cc2ccc(O)cc2)C(=S)N1CC1CCCCC1 (stereo not given in full),29,nt,13*,2,nt
COc1ccccc1NC(=S)N1CCNC(=O)C1CC(=O)Nc1cccc(C)c1 (stereo not given),-8,-3,0,5,2
Cc1ccc(-c2cc(C(=O)NN=C/C=C/c3ccccc3)n[nH]2)o1,nt,nt,nt,nt,-2
COC(=O)c1cc2sc(Cl)cc2n1CC(=O)Nc1cccc(SC)c1,5,10,15*,-27,1
CC(Oc1cccc(Cl)c1)C(=O)Nc1ccccc1N1CCCCC1 (stereo not given),14,-3,4,2,1
Cc1cc(C)nc(N=C(N)Nc2cccc([N+](=O)[O-])c2)n1,nt,nt,nt,nt,3
Cc1ccccc1C(=O)NC(=S)Nc1sc2c(c1C#N)CCC(C)C2 (stereo not given),18,17,14*,-3,7
O=C(/C=C/c1ccc2c(c1)OCO2)Nc1nc2ccccc2s1,11,-6,14*,-13,nt
CCOc1ccc(C=NNC(=O)c2nnn(-c3nonc3N)c2-c2ccc(OCC)cc2)cc1,nt,nt,nt,nt,-3
CCc1ccc(-c2nc(NC(=O)c3ccc(OCC(=O)Nc4ccc(F)cc4)c(OC)c3)sc2C)cc1,20,-6,2,-1,-72
Cn1cc([N+](=O)[O-])c(C(=O)Nc2ccc(-c3nc4ccccc4[nH]3)cc2)n1,-3,-4,19*,2,6
Cc1ccc(S(=O)(=O)NN=Cc2cccs2)cc1,nt,nt,nt,nt,4
COc1ccc(C(=O)/C=C/c2ccc(O)cc2)c2c1CC(O)C(C)(C)O2 (stereo not given),4,-35,-9,16,4
COc1cc(OC)cc(C(=O)NC(=S)Nc2ccc(NC(=O)c3ccco3)cc2)c1,-4,1,18*,2,7
N#CCC(=O)NN=Cc1c2ccccc2cc2ccccc12,nt,nt,nt,nt,6
Cc1ccc(C(=O)NN=C2CC3CC=CC23)c(C)c1 (stereo not given),nt,nt,nt,nt,3
O=C(NN=Cc1cccnc1)c1cc(O)c(O)c(O)c1,nt,nt,nt,nt,3
O=C(Nc1ccc([N+](=O)[O-])cc1Cl)c1cc(Cl)ccc1O,7,2,20*,3,2
CC(C)C[C@@H](CN1CCCC1CN1C(=S)NC[C@@H]1Cc1ccccc1)N1C[C@H](Cc2ccc(O)cc2)N(CC2CCCCC2)C1=S (stereo not given in full),29,nt,nt,-1,nt
Cc1ccc(S(=O)(=O)Nc2ccc3nc(N)sc3c2)cc1,4,-10,-4,-1,-2
SMILES,NadD block,ATG4B inh,GRIN3A LBD mod,SENP1 FRET inh,UCH37 DUB inh
COc1ccccc1NC1=C(N2CCCCC2)C(=O)c2ccccc2C1=O,-1,-2,-2,-80,52*
CC(/C=C/c1ccccc1)=NNC(=O)CCc1ccccc1,nt,nt,nt,nt,7
O=C(Nc1ccc2c(c1)CCC2)Nc1ccccc1Cl,2,2,10*,0,1
CC(C)(C)c1ccc(C=NNC(=O)C(=O)NCCCN2CCOCC2)cc1,nt,nt,nt,nt,2
C=CCN1C(=O)C2(NNc3ccccc3O2)c2ccccc21 (stereo not given),-7,-5,2,81*,-1
C=CCc1cccc(OC)c1OCCOCCn1ccnc1,4,0,12*,1,4
Cc1ccc(NC(=O)CSc2ncn(-c3ccccc3)n2)cc1C,-1,-2,22*,3,0
CCOc1ccccc1C(=O)NN=Cc1c[nH]c2ccccc12,nt,nt,nt,nt,-11
O=C(CCNc1n[nH]c(=O)[nH]c1=O)NN=Cc1ccccc1Br,nt,nt,nt,nt,3
COc1ccccc1N1CCN(Cc2cc(=O)n3ccsc3n2)CC1,-2,8,-1,-6,0
C=C1CCC[C@]2(C)C[C@H]3OC(=O)C(CNCCN(C)C)[C@H]3CC12 (stereo not given in full),-3,-7,-1,-1,6
CC(C)c1ccc(C=c2sc3nc(-c4ccncc4)nn3c2=O)cc1,nt,nt,nt,nt,-2
COc1cccc(-c2nc(-c3ccc(NC(=O)c4ccncc4)cc3)no2)c1,4,-10,24*,-4,1
CC1CCN(Cc2c(C(=O)N/N=C/c3cccc(C(F)(F)F)c3)nnn2-c2nonc2N)CC1,9,5,16*,1,nt
Nc1ccc(Nc2ccccc2)c(Cl)c1,-1,-10,-24,-7,1
NC(=O)c1ccc(NC(=O)COC(=O)c2c3c(nc4ccccc24)/C(=C\c2cccs2)CCC3)cc1,1,-21,4,-21,-6
CCOc1ccc(NC(=S)NN2C(C)CCCC2C)cc1 (stereo not given),0,-12,12*,2,3
CCN(CC)c1ccc(C=NNc2ccc(C)cc2)c(O)c1,nt,nt,nt,nt,6
N#CC1=C(N)NC(SCC(=O)Nc2ccc(Br)cc2)=C(C#N)C12CCCCC2,5,-8,31*,-3,3
O=C(OCCOCCN=C1NS(=O)(=O)c2ccccc21)C1CC(=O)N(c2ccccc2)C1 (stereo not given),-2,5,1,1,-1
C/C(C=NNC(=O)c1ccc(Br)cc1)=C\c1ccccc1,nt,nt,nt,nt,-5
O=C(CSc1nc(-c2ccccc2)nc2ccc(F)cc12)Nc1cccc(C(=O)O)c1,12,0,12*,1,10
CCOc1ccccc1N(C(=O)CNC(=O)c1ccco1)C(C(=O)NC(C)(C)C)c1ccncc1 (stereo not given),1,-10,395*,1,1
CC1=NN(c2ccccc2)C(=O)/C1=C/c1ccc(-c2ccc(C)c(C(=O)O)c2)o1,nt,-10,10*,nt,nt
O=[N+]([O-])c1cc(-c2ccc(C(=S)N3CCOCC3)o2)ccc1Cl,23,-7,0,1,21*
